The values below come from the M2OR odorant receptor database.

Settings in all cases: stereoisomer not certain
One assay deals with T1, OR2L13 (Homo sapiens) (UniProt Q8N349).
T1 sequence (whole entry): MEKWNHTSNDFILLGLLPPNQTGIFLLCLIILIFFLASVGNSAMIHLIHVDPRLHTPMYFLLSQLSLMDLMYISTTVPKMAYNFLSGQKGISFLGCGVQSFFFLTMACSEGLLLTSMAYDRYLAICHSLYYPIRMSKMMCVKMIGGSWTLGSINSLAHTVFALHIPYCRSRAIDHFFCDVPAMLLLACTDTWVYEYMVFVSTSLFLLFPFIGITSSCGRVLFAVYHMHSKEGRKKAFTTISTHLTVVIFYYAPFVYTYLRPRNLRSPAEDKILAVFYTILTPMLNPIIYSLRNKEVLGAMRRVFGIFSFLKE
The gist of the method: (§1)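 Transient luciferase assays in mammalian cell lines were common, though methods varied by source. The values come from published papers and their supplementary material, with extra details from the original authors when needed. Responsive refers to a measured signal the original authors judged statistically different from baseline, and non-responsive (inactive) to the remainder.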

The next assay has as its target T2, OR2L2 (Homo sapiens) (UniProt Q8NH16).
T2 sequence (whole entry): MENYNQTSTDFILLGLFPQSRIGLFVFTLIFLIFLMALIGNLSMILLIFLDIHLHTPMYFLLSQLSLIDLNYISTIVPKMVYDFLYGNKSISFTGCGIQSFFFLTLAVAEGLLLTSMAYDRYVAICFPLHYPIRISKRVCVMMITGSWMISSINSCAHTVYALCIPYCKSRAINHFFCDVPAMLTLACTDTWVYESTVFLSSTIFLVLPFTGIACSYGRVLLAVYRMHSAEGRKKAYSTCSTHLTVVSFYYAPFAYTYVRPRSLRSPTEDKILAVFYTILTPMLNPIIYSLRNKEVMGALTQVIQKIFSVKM
The gist of the method:
as §1

For the next assay, the target named is T3, OR2L3 (Homo sapiens) (UniProt Q8NG85).
T3 sequence (whole entry): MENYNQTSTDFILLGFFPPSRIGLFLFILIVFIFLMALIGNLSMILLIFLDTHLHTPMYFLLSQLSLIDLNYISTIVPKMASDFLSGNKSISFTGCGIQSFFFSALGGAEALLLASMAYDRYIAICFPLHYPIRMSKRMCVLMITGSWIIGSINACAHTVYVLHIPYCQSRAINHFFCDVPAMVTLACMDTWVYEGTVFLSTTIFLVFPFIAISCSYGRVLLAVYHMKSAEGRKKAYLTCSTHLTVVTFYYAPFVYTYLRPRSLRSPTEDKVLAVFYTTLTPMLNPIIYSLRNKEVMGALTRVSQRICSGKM
In short, it runs like this:
as §1

Another assay concerns the target T4, OR2L5 (Homo sapiens) (UniProt Q8NG80).
T4 sequence (whole entry): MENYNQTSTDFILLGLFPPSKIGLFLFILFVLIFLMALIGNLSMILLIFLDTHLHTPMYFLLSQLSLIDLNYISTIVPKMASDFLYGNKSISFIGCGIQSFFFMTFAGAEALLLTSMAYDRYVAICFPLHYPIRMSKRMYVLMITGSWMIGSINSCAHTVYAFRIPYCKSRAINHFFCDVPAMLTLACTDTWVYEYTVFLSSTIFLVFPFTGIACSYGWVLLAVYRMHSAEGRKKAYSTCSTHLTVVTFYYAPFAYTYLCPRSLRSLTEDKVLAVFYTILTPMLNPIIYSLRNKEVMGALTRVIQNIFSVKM
In short, it runs like this: as §1

Another assay deals with T5, OR2L8 (Homo sapiens) (UniProt Q8NGY9).
T5 sequence (whole entry): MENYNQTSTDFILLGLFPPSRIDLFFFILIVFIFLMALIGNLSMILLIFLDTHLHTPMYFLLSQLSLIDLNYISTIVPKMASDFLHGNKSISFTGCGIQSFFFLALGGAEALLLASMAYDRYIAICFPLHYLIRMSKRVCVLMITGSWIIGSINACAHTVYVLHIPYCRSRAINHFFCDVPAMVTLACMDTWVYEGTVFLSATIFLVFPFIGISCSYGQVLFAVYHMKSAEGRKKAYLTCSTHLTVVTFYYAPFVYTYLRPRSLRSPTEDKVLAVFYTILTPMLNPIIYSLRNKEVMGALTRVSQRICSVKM
In short, it runs like this: as §1

Another assay addresses T6, OR2M2 (Homo sapiens) (UniProt Q96R28).
T6 sequence (whole entry): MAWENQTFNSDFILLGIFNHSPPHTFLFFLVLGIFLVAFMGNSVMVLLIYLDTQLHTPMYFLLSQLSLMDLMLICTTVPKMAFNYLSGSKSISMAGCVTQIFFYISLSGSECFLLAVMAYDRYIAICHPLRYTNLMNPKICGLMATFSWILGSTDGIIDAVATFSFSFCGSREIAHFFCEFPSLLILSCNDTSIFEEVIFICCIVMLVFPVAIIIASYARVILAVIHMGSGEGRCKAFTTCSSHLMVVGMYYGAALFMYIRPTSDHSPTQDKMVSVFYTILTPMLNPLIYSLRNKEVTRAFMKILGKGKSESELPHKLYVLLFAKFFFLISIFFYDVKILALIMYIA
In short, it runs like this: as §1

The target in a further assay is T7, OR2M3 (Homo sapiens) (UniProt Q8NG83).
T7 sequence (whole entry): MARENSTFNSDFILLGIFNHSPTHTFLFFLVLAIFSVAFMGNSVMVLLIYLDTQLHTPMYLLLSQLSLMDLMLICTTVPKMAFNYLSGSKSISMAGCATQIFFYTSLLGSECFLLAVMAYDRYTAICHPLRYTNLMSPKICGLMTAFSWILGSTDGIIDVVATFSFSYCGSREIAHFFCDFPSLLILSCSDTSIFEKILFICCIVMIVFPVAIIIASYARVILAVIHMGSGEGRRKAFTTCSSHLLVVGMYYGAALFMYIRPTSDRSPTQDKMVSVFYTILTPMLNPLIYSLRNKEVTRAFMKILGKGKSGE
In short, it runs like this: as §1

Another assay deals with OR2M3 A216T. The gist of the method:
as §1

The test system of the next assay is OR2M3 A33G M144T. In short, it runs like this:
as §1

The next assay relates to OR2M3 A33G. The gist of the method: as §1

Molecules are shown by their SMILES.
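Note: active if original authors judged signal statistically different from baseline.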

OR2M3 A216T, sequence (as listed by the source, stated change not applied): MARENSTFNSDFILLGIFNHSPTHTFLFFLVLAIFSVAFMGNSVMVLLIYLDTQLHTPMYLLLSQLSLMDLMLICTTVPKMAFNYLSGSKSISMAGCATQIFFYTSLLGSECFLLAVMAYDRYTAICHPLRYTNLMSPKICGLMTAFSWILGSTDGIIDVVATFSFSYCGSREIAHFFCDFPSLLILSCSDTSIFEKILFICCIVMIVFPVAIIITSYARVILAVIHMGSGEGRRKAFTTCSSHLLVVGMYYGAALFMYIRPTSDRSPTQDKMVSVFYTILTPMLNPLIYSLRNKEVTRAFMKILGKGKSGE
OR2M3 A33G, sequence (as listed by the source, stated change not applied): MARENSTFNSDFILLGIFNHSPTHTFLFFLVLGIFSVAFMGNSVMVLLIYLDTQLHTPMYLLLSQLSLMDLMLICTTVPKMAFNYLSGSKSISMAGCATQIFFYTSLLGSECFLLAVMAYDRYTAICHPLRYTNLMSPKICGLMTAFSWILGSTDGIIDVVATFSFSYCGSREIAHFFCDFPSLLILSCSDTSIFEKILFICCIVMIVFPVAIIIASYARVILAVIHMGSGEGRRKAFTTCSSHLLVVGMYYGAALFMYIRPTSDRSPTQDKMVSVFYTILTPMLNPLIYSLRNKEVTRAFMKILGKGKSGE

`CCCCCCCCCCCCCCCC(=O)[O-].[H+]`: in the assay with OR2L13 (Homo sapiens), the “odorant receptor agonist call” value is “inactive”.
The same measure, in the same setting: in the case of `CCCCCCCCCCCCCCCC(=O)OCC` it was “inactive”; in that of `CCCO`, “inactive”; in that of `CCCCCCCCCCCCCC(=O)O`, “inactive”.
For `CCCCCCCCO`, the “odorant receptor agonist call” value in the assay with OR2L13 (Homo sapiens) and with OR2L2 (Homo sapiens) was “inactive” each time.
As to `CC(C=O)Cc1ccc(C(C)(C)C)cc1` (stereo unspecified), the “odorant receptor agonist call” value with OR2L13 (Homo sapiens) is “inactive”.
`CCCC(=O)CC`: the “odorant receptor agonist call” value in the assay with OR2L13 (Homo sapiens) was “inactive”.
Consider `CC1=C(O)C(=O)C(C)O1` (stereo unspecified), for which the “odorant receptor agonist call” value with OR2L13 (Homo sapiens), with OR2L2 (Homo sapiens), in the assay with OR2L3 (Homo sapiens), in the assay with OR2L5 (Homo sapiens), with OR2L8 (Homo sapiens) and with OR2M2 (Homo sapiens) was “inactive” throughout. Besides, the “odorant receptor agonist call” value in the assay with OR2M3 (Homo sapiens) is “inactive”.
For `Cc1cnc(C)cn1`, in the assay with OR2L13 (Homo sapiens), the “odorant receptor agonist call” value was “inactive”.
On to `CCC1OC(C)=C(O)C1=O` (stereo unspecified), for which the “odorant receptor agonist call” value with OR2L13 (Homo sapiens), with OR2L2 (Homo sapiens), with OR2L3 (Homo sapiens), with OR2L5 (Homo sapiens), with OR2L8 (Homo sapiens) and with OR2M2 (Homo sapiens) was “inactive” throughout. Besides, the “odorant receptor agonist call” value with OR2M3 (Homo sapiens) is “inactive”.
Regarding `CCCCCCCCCCCCCC(=O)OC`, in the assay with OR2L13 (Homo sapiens), the “odorant receptor agonist call” value is “inactive”.
Take `CCCCCCC=CCCC=O`: the “odorant receptor agonist call” value in the assay with OR2L13 (Homo sapiens), with OR2L2 (Homo sapiens), with OR2L3 (Homo sapiens), with OR2L5 (Homo sapiens), with OR2L8 (Homo sapiens) and with OR2M2 (Homo sapiens) was “inactive” throughout. The “odorant receptor agonist call” value with OR2M3 (Homo sapiens) is “inactive”.
Consider `CCCC(S)CCOC(C)=O` (stereo unspecified), for which the “odorant receptor agonist call” value with OR2L13 (Homo sapiens), in the assay with OR2L2 (Homo sapiens), in the assay with OR2L3 (Homo sapiens), with OR2L5 (Homo sapiens), in the assay with OR2L8 (Homo sapiens) and with OR2M2 (Homo sapiens) was “inactive” each time. For the same molecule, in the assay with OR2M3 (Homo sapiens), the “odorant receptor agonist call” value is “inactive”.
In the case of `CCCCCCCCCCCCCCCCCC(=O)OC`, the “odorant receptor agonist call” value with OR2L13 (Homo sapiens) was “inactive”.
The same measure, in the same setting: to `CCCCCCCCCC(=O)OC` belongs “inactive”.
For `Cc1ccc(C(C)C)cc1`, in the assay with OR2L13 (Homo sapiens), the “odorant receptor agonist call” value is “inactive”.
The same measure, in the same setting: to `COc1ccc2[nH]cc(CCNC(C)=O)c2c1` belongs “inactive”; to `CCCCCCCCCCCCO`, “active”.
The same measure, in the same setting: to `CCCCOCC(C)O` (stereo unspecified) belongs “inactive”.
For `CCC1OC(=O)C(O)=C1C` (stereo unspecified), the “odorant receptor agonist call” value with OR2L13 (Homo sapiens), with OR2L2 (Homo sapiens), with OR2L3 (Homo sapiens), in the assay with OR2L5 (Homo sapiens), with OR2L8 (Homo sapiens) and with OR2M2 (Homo sapiens) was “inactive” throughout. Further, the “odorant receptor agonist call” value with OR2M3 (Homo sapiens) was “inactive”.
As for `CCCCCCCCCCCCCCC(=O)O`, the “odorant receptor agonist call” value in the assay with OR2L13 (Homo sapiens) was “inactive”.
Still for that read-out and setting: in the case of `CCCCCCCCCCCC(=O)OCC` it was “inactive”.
For the molecule `Cc1cccc(C)c1C`, in the assay with OR2L13 (Homo sapiens), the “odorant receptor agonist call” value was “inactive”.
Consider `CCCCCCC(=O)[O-].[H+]`, for which the “odorant receptor agonist call” value in the assay with OR2L13 (Homo sapiens) was “inactive”.
As for `CCCCCCCCCCCC(=O)OC`, the “odorant receptor agonist call” value with OR2L13 (Homo sapiens) is “inactive”.
The same measure, in the same setting: to `CCCCCCCCCCCC(=O)O` belongs “inactive”; to `CC(C)=CCCC(C)=CCCC(C)=CCO`, “inactive”.
Still for that read-out and setting: to `CCCCCCCCCCCCCC(=O)OCC` belongs “inactive”; to `CCCCC(=O)C(C)=O`, “inactive”.
Same read-out and setting: in the case of `CCCCCCCCCCCCCCCC(=O)OC` it was “inactive”.
Regarding `CCCCCC(=O)C(C)C(C)=O` (stereo unspecified), the “odorant receptor agonist call” value in the assay with OR2L13 (Homo sapiens), in the assay with OR2L2 (Homo sapiens), with OR2L3 (Homo sapiens), with OR2L5 (Homo sapiens), with OR2L8 (Homo sapiens) and with OR2M2 (Homo sapiens) was “inactive” throughout. Also, the “odorant receptor agonist call” value in the assay with OR2M3 (Homo sapiens) was “inactive”.
For the molecule `CCCCCCCCCCCCCCCCCC(=O)OCC`, in the assay with OR2L13 (Homo sapiens), the “odorant receptor agonist call” value is “inactive”.
For the molecule `CCC(O)CC`, in the assay with OR2L13 (Homo sapiens), the “odorant receptor agonist call” value is “inactive”.
Same read-out and setting: in the case of `CCCCCCCCCCCCCCCCCC(=O)[O-].[H+]` it was “inactive”.
Regarding `CC1=C(O)C(=O)OC1C` (stereo unspecified), the “odorant receptor agonist call” value in the assay with OR2L13 (Homo sapiens), in the assay with OR2L2 (Homo sapiens), with OR2L3 (Homo sapiens), with OR2L5 (Homo sapiens), in the assay with OR2L8 (Homo sapiens) and in the assay with OR2M2 (Homo sapiens) was “inactive” in each case. For the same molecule, the “odorant receptor agonist call” value with OR2M3 (Homo sapiens) was “inactive”.
Take `CC(O)C(=O)[O-].[H+]` (stereo unspecified): the “odorant receptor agonist call” value with OR2L13 (Homo sapiens) is “inactive”.
Same read-out and setting: to `CCCCCCCC(=O)OC` belongs “inactive”.
As to `CCCCCCCC1CCC(=O)O1` (stereo unspecified), the “odorant receptor agonist call” value with OR2M3 (Homo sapiens) is “inactive”.
Still for that read-out and setting: in the case of `C=CC(=O)CC` it was “inactive”.
Regarding `CCC(S)C(C)CO` (stereo unspecified), the “odorant receptor agonist call” value with OR2L13 (Homo sapiens), with OR2L2 (Homo sapiens), with OR2L3 (Homo sapiens), in the assay with OR2L5 (Homo sapiens), with OR2L8 (Homo sapiens) and with OR2M2 (Homo sapiens) was “inactive” in each case. The “odorant receptor agonist call” value with OR2M3 A33G M144T was “inactive”. The “odorant receptor agonist call” value with OR2M3 (Homo sapiens), in the assay on OR2M3 A216T and with OR2M3 A33G was “active” in each case.
`CC1=CCC2CC1C2(C)C` (stereo unspecified): the “odorant receptor agonist call” value in the assay with OR2L13 (Homo sapiens) and with OR2M3 (Homo sapiens) was “inactive” throughout.
With `C=C(C)C1CC=C(C)CC1` (stereo unspecified), the “odorant receptor agonist call” value in the assay with OR2L13 (Homo sapiens) and with OR2M3 (Homo sapiens) was “inactive” throughout.
On to `CC1CCCCCCCCCCCCC(=O)C1` (stereo unspecified), for which the “odorant receptor agonist call” value with OR2L13 (Homo sapiens), with OR2L3 (Homo sapiens), with OR2L5 (Homo sapiens), in the assay with OR2L8 (Homo sapiens), with OR2M2 (Homo sapiens) and with OR2M3 (Homo sapiens) was “inactive” in each case.
In the case of `CCCCCC(S)C(C)CO` (stereo unspecified), the “odorant receptor agonist call” value in the assay with OR2L13 (Homo sapiens), with OR2L2 (Homo sapiens), with OR2L3 (Homo sapiens), in the assay with OR2L5 (Homo sapiens), in the assay with OR2L8 (Homo sapiens) and with OR2M2 (Homo sapiens) was “inactive” throughout. For the same molecule, the “odorant receptor agonist call” value with OR2M3 (Homo sapiens) is “inactive”.
For the molecule `CCCCCC1CCC(=O)O1` (stereo unspecified), the “odorant receptor agonist call” value in the assay with OR2M3 (Homo sapiens) was “inactive”.
The same measure, in the same setting: in the case of `CC(=O)CC(C)(C)S` it was “inactive”.
